# Values joined by “and” are separate entries in the source; they are usually repeats but may differ in a detail not shown here. Equal entries are not always repeated. Where two headings read alike, the source gives them in different places.
# Columns and labels:
# [1] = tested on: CHLA-25 Ewing sarcoma cell line; assay: DIMSCAN in vitro testing, 96 h; type: cell-based; conditions: for IC50: 96 h
# Summary of the method: (§1)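 Neuroblastoma and Ewing sarcoma lines, STR-verified and maintained as in the originators' reports. Exposed for 96 h to test compound (DMSO stock diluted in medium) at 1 nM–10 μM. Viable cells quantified by fluorescein diacetate fluorescence with DIMSCAN digital image microscopy. Absolute IC50 = concentration giving 50% growth inhibition vs controls. Relative IC50 = concentration giving 50% of the maximum inhibitory effect.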
# [2] = tested on: CHLA-90 neuroblastoma cell line; assay: DIMSCAN in vitro testing, 96 h; type: cell-based; conditions: for IC50: Neuroblastoma cell, 96 h
# Summary of the method: as §1
# [3] = tested on: CHLA-119 neuroblastoma cell line; assay: DIMSCAN in vitro testing, 96 h; type: cell-based; conditions: for IC50: Neuroblastoma cell, 96 h
# Summary of the method: as §1
# [4] = tested on: NB-1643 neuroblastoma cell line; assay: DIMSCAN in vitro testing, 96 h; type: cell-based; conditions: for IC50: NB-1643, 96 h
# Summary of the method: as §1
# [5] = tested on: SK-N-BE(1) neuroblastoma cell line; assay: DIMSCAN in vitro testing, 96 h; type: cell-based; conditions: for IC50: Neuroblastoma cell, 96 h
# [6] = tested on: SMS-LHN neuroblastoma cell line; assay: DIMSCAN in vitro testing, 96 h; type: cell-based; conditions: for IC50: Neuroblastoma cell, 96 h
# Summary of the method: as §1
# [7] = tested on: SMS-MSN neuroblastoma cell line; assay: DIMSCAN in vitro testing, 96 h; type: cell-based; conditions: for IC50: Neuroblastoma cell, 96 h
# Summary of the method: as §1
# neuroblastoma cell lines = assay: DIMSCAN in vitro testing, 96 h, neuroblastoma panel; type: cell-based
# Summary of the method: as §1
# [8] = tested on: NB-EBc1 Neuroblastoma xenograft; type: in vivo, mice
# Summary of the method: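 Female CB17 scid mice bearing subcutaneous tumors, 10 per group. Dosed by oral gavage twice daily, 5 days weekly for 6 weeks, at 20.8, 10.4, 5.2 or 2.6 mg/kg, in 10% 2-hydroxypropyl-β-cyclodextrin/1% sodium bicarbonate. Event = quadrupled tumor volume; EFS by Kaplan–Meier, exact log-rank test. Per-mouse scores PD/SD/PR (≥50% regression)/CR (<0.10 cm3)/MCR; group median reported. PR, CR and MCR count as objective responses.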
# [9] = tested on: ALL-2 ALL B-precursor xenograft; assay: ALL xenograft; type: in vivo, mice
# Summary of the method: (§2)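 Female NOD/scid mice inoculated intravenously with leukemia cells, 8 per group. Test compound suspended in 10% 2-hydroxypropyl-β-cyclodextrin/1% sodium bicarbonate in water. Given by oral gavage twice daily, 5 days weekly for 3 weeks, at 20.8, 10.4, 5.2 or 2.6 mg/kg. Blood %hCD45 of leukocytes tracked; event = hCD45 reaching 25%. EFS by Kaplan–Meier, exact log-rank vs controls. Median group response from individual scores.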
# [10] = tested on: ALL-19 ALL B-precursor xenograft; assay: ALL xenograft; type: in vivo, mice
# Summary of the method: as §2
# [11] = tested on: solid tumor and ALL xenograft models; assay: EFS activity across all xenograft models at the MTD; type: in vivo, mice; conditions: MTD 20.8 mg/kg
# [12] = tested on: PPTP in vivo xenograft models; assay: Objective responses by AURKA copy number; set-up: species or system mice; conditions: MTD
compound,measurement,setting,value
COc1cc(Nc2ncc3c(n2)-c2ccc(Cl)cc2C(c2c(F)cccc2OC)=NC3)ccc1C(=O)O [MLN8237],IC50,[1]; read-out: Absolute IC50,168 nM
same,IC50,[1]; read-out: Relative IC50,58 nM
same,Ymin,"[1]; CHLA-25, minimum T/C",30.1%
same,Ymin,"[2]; CHLA-90, minimum T/C",16.3%
same,IC50,[2]; read-out: Absolute IC50,61 nM
same,IC50,[2]; read-out: Relative IC50,48 nM
same,Ymin,"[3]; CHLA-119, minimum T/C",0.5%
same,IC50,[3]; read-out: Absolute IC50,22 nM
same,IC50,[3]; read-out: Relative IC50,22 nM
same,IC50,[4]; read-out: Absolute IC50,37 nM
same,IC50,[4]; read-out: Relative IC50,32 nM
same,Ymin,"[4]; NB-1643, minimum T/C",10.2%
same,IC50,[5]; read-out: Absolute IC50,28 nM
same,IC50,[5]; read-out: Relative IC50,24 nM
same,Ymin,"[5]; SK-N-BE(1), minimum T/C",4.0%
same,IC50,[6]; read-out: Absolute IC50,32 nM
same,IC50,[6]; read-out: Relative IC50,20 nM
same,Ymin,"[6]; SMS-LHN, minimum T/C",25.1%
same,IC50,[7]; read-out: Absolute IC50,22 nM
same,IC50,[7]; read-out: Relative IC50,17 nM
same,Ymin,"[7]; SMS-MSN, minimum T/C",16.1%
same,IC50,"neuroblastoma cell lines; Neuroblastoma cell, read-out: relative IC50 values, neuroblastoma panel",23 nM
same,"median Ymin, neuroblastoma cell lines",neuroblastoma cell lines; median of neuroblastoma panel,10.4%
same,EFS T/C,[8]; 2.6 mg/kg,1.7
same,EFS activity,[8]; 2.6 mg/kg,Low
same,Estimate of median time to event,[8]; 2.6 mg/kg,9.6 days
same,Median group response,[8]; 2.6 mg/kg,"PD2 (if the TGD value >1.5, the mouse was considered PD2)"
same,Response activity,[8]; 2.6 mg/kg,Int
same,Tumor volume T/C,[8]; 2.6 mg/kg,0.57
same,Median RTV/hCD45 at end of study,[8]; 2.6 mg/kg,>4
same,EFS T/C,[8]; 5.2 mg/kg,2.0
same,EFS activity,[8]; 5.2 mg/kg,Low
same,Estimate of median time to event,[8]; 5.2 mg/kg,11.3 days
same,Median group response,[8]; 5.2 mg/kg,"PD2 (if the TGD value >1.5, the mouse was considered PD2)"
same,Response activity,[8]; 5.2 mg/kg,Int
same,Tumor volume T/C,[8]; 5.2 mg/kg,0.44
same,Median RTV/hCD45 at end of study,[8]; 5.2 mg/kg,>4
same,EFS T/C,[8]; 10.4 mg/kg,3.1
same,EFS activity,[8]; 10.4 mg/kg,Int
same,Estimate of median time to event,[8]; 10.4 mg/kg,17.9 days
same,Median group response,[8]; 10.4 mg/kg,"PD2 (if the TGD value >1.5, the mouse was considered PD2)"
same,Response activity,[8]; 10.4 mg/kg,Int
same,Tumor volume T/C,[8]; 10.4 mg/kg,0.22
same,Median RTV/hCD45 at end of study,[8]; 10.4 mg/kg,>4
same,EFS T/C,[8]; 20.8 mg/kg,>7.2
same,EFS activity,[8]; 20.8 mg/kg,High
same,Median group response,[8]; 20.8 mg/kg,MCR
same,Response activity,[8]; 20.8 mg/kg,High
same,Tumor volume T/C,[8]; 20.8 mg/kg,0.15
same,Median RTV/hCD45 at end of study,[8]; 20.8 mg/kg,0.3
same,EFS T/C,[9]; 2.6 mg/kg,2.3
same,EFS activity,[9]; 2.6 mg/kg,Int
same,Estimate of median time to event,[9]; 2.6 mg/kg,25.2 days
same,Median group response,[9]; 2.6 mg/kg,"PD2 (if the TGD value >1.5, the mouse was considered PD2)"
same,Response activity,[9]; 2.6 mg/kg,Int
same,Median RTV/hCD45 at end of study,[9]; 2.6 mg/kg,>25%
same,EFS T/C,[9]; 5.2 mg/kg,>3.8
same,EFS activity,[9]; 5.2 mg/kg,Int
same,Response activity,[9]; 5.2 mg/kg,High
same,Median RTV/hCD45 at end of study,[9]; 5.2 mg/kg,>25%
same,EFS T/C,[9]; 10.4 mg/kg,>3.8
same,EFS activity,[9]; 10.4 mg/kg,Int
same,Response activity,[9]; 10.4 mg/kg,High
same,Median RTV/hCD45 at end of study,[9]; 10.4 mg/kg,3.1%
same,EFS T/C,[9]; 20.8 mg/kg,>3.8
same,EFS activity,[9]; 20.8 mg/kg,High
same,Median group response,[9]; 20.8 mg/kg,MCR
same,Response activity,[9]; 20.8 mg/kg,High
same,Median RTV/hCD45 at end of study,[9]; 20.8 mg/kg,0.3%
same,EFS T/C,[10]; 2.6 mg/kg,1.0
same,EFS activity,[10]; 2.6 mg/kg,Low
same,Estimate of median time to event,[10]; 2.6 mg/kg,2.6 days
same,Median group response,[10]; 2.6 mg/kg,"PD1 (if the TGD value ≤1.5, that mouse was considered PD1)"
same,Response activity,[10]; 2.6 mg/kg,Low
same,Median RTV/hCD45 at end of study,[10]; 2.6 mg/kg,>25%
same,EFS T/C,[10]; 5.2 mg/kg,9.2
same,EFS activity,[10]; 5.2 mg/kg,Int
same,Estimate of median time to event,[10]; 5.2 mg/kg,22.9 days
same,Median group response,[10]; 5.2 mg/kg,"PD2 (if the TGD value >1.5, the mouse was considered PD2)"
same,Response activity,[10]; 5.2 mg/kg,Int
same,Median RTV/hCD45 at end of study,[10]; 5.2 mg/kg,>25%
same,EFS T/C,[10]; 10.4 mg/kg,14.9
same,EFS activity,[10]; 10.4 mg/kg,Int
same,Estimate of median time to event,[10]; 10.4 mg/kg,37.2 days
same,Response activity,[10]; 10.4 mg/kg,High
same,Median RTV/hCD45 at end of study,[10]; 10.4 mg/kg,>25%
same,EFS T/C,[10]; 20.8 mg/kg,16.8
same,EFS activity,[10]; 20.8 mg/kg,Int
same,Estimate of median time to event,[10]; 20.8 mg/kg,41.8 days
same,Response activity,[10]; 20.8 mg/kg,High
same,Median RTV/hCD45 at end of study,[10]; 20.8 mg/kg,>25%
same,evaluable lines meeting the criteria for high activity (EFS T/C),[11],Eight out of 11
same,objective responses in tumors with decreased AURKA copy number,[12],5/8
same,objective responses in tumors with increased AURKA gene copy number,[12],2/14 and 2
